Measured values from ChEMBL document CHEMBL3243977, “Synthesis and antiestrogenic activity of [3,4-dihydro-2-(4-methoxyphenyl)-1-naphthalenyl][4-[2-(1-pyrrolidinyl)ethoxy]-phenyl]methanone, methanesulfonic acid salt” (J Med Chem, 1979).
Calls of active or inactive are those of the source. The calls are words filed in the database; no cut-off is given here.

Columns and labels:
Mus musculus [1] = test: Antiestrogenic activity in immature Cox mouse assessed as reduction of uterine wet weight at 100 ug, sc qd for 3 days in presence of 0.3 ug of estrone; assay type: functional
Method in brief: (§1)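 Immature mice, ten per group, given the agent daily for 3 days by subcutaneous injection or by mouth. The agent went with estrone given subcutaneously (0.3 µg total dose in the table). Subcutaneous doses were in 0.1 mL corn oil, and doses are stated as total dose. Uterine wet weight was taken on day 4 and compared with estrone alone. Reported as mean difference in mg (SE) and % inhibition.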

Mus musculus [2] = test: Antiestrogenic activity in immature Cox mouse assessed as reduction of uterine wet weight at 30 ug, sc qd for 3 days in presence of 0.3 ug of estrone; assay type: functional; method in brief: as §1
Rattus norvegicus [3] = test: Postcoital antifertility activity in rat assessed as viable/resorbing fetuses at 0.5 ug, sc qd for 11 days; assay type: functional, organism-based
Method in brief: (§2)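 Female rats, 4–5 per group, given 11 daily oral or subcutaneous doses starting at the first evidence of breeding. They were killed on day 12 and checked for viable or resorbing fetuses. Results are given as animals pregnant out of animals treated.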

Rattus norvegicus [4] = test: Postcoital antifertility activity in rat assessed as viable/resorbing fetuses at 5 ug, sc qd for 11 days; assay type: functional, organism-based; method in brief: as §2
Rattus norvegicus [5] = test: Antiuterotropic activity in ovariectomized rat assessed as reduction of uterine weight at 5 ug, po qd for 7 days in presence of 17beta-estradiol (reference value: 268.7 +/- 10.3 mg); assay type: functional
Mus musculus [6] = test: Antiestrogenic activity in immature Cox mouse assessed as reduction of uterine wet weight at 100 ug, sc qd for 3 days; assay type: functional
Mus musculus [7] = test: Antiestrogenic activity in immature Cox mouse assessed as reduction of uterine wet weight at 100 ug, po qd for 3 days in presence of 0.3 ug of estrone; assay type: functional; method in brief: as §1
Mus musculus [8] = test: Antiestrogenic activity in immature Cox mouse assessed as reduction of uterine wet weight at 300 ug, po qd for 3 days in presence of 0.3 ug of estrone; assay type: functional; method in brief: as §1
Rattus norvegicus [9] = test: Antiuterotropic activity in ovariectomized rat assessed as reduction of uterine weight at 10 ug, po qd for 7 days in presence of 17beta-estradiol (reference value: 268.7 +/- 10.3 mg); assay type: functional
Rattus norvegicus [10] = test: Uterotropic activity in ovariectomized rat assessed as increase of uterine weight at 1 ug, sc qd for 7 days; assay type: functional, Uterus; conditions: in the assay text read “1 mg” for “1 ug”
Method in brief: (§3)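 Ovariectomized adult rats, five per group, treated daily for 7 days, orally or subcutaneously, with the agent in 0.1 mL corn oil. The value is the mean uterine weight in mg of the treated group minus that of the control group (eight animals). Significance was tested by Student's t test (p < 0.05).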

Rattus norvegicus [11] = test: Uterotropic activity in ovariectomized rat assessed as increase of uterine weight at 0.5 ug, po qd for 7 days; assay type: functional, Uterus; conditions: in the assay text read “0.5 mg” for “0.5 ug”; method in brief: as §3
Mus musculus [12] = test: Antiestrogenic activity in immature Cox mouse assessed as reduction of uterine wet weight at 300 ug, sc qd for 3 days in presence of 0.3 ug of estrone; assay type: functional; method in brief: as §1
Mus musculus [13] = test: Antiestrogenic activity in immature Cox mouse assessed as reduction of uterine wet weight at 1 ug, sc qd for 3 days in presence of 0.3 ug of estrone; assay type: functional; method in brief: as §1
Rattus norvegicus [14] = test: Uterotropic activity in ovariectomized rat assessed as increase of uterine weight at 1 ug, po qd for 7 days; assay type: functional, Uterus; conditions: in the assay text read “1 mg” for “1 ug”; method in brief: as §3
Mus musculus [15] = test: Antiestrogenic activity in immature Cox mouse assessed as reduction of uterine wet weight at 30 ug, sc qd for 3 days; assay type: functional
Mus musculus [16] = test: Antiestrogenic activity in immature Cox mouse assessed as reduction of uterine wet weight at 1 ug, sc qd for 3 days; assay type: functional
Mus musculus [17] = test: Antiestrogenic activity in immature Cox mouse assessed as reduction of uterine wet weight at 10 ug, sc qd for 3 days; assay type: functional
Mus musculus [18] = test: Antiestrogenic activity in immature Cox mouse assessed as reduction of uterine wet weight at 3 ug, sc qd for 3 days in presence of 0.3 ug of estrone; assay type: functional; method in brief: as §1
Rattus norvegicus [19] = test: Antiuterotropic activity in ovariectomized rat assessed as reduction of uterine weight at 3 ug, po qd for 7 days in presence of 17beta-estradiol (reference value: 268.7 +/- 10.3 mg); assay type: functional
Mus musculus [20] = test: Antiestrogenic activity in immature Cox mouse assessed as reduction of uterine wet weight at 30 ug, po qd for 3 days in presence of 0.3 ug of estrone; assay type: functional; method in brief: as §1
Mus musculus [21] = test: Antiestrogenic activity in immature Cox mouse assessed as reduction of uterine wet weight at 3 ug, sc qd for 3 days; assay type: functional
Rattus norvegicus [22] = test: Postcoital antifertility activity in rat assessed as viable/resorbing fetuses at 0.5 ug, po qd for 11 days; assay type: functional, organism-based; method in brief: as §2
Mus musculus [23] = test: Antiestrogenic activity in immature Cox mouse assessed as reduction of uterine wet weight at 300 ug, sc qd for 3 days; assay type: functional
Rattus norvegicus [24] = test: Postcoital antifertility activity in rat assessed as viable/resorbing fetuses at 1 ug, po qd for 11 days; assay type: functional, organism-based; method in brief: as §2
Rattus norvegicus [25] = test: Uterotropic activity in ovariectomized rat assessed as increase of uterine weight at 0.1 ug, po qd for 7 days; assay type: functional, Uterus; conditions: in the assay text read “0.1 mg” for “0.1 ug”; method in brief: as §3
Rattus norvegicus [26] = test: Postcoital antifertility activity in rat assessed as viable/resorbing fetuses at 5 ug, po qd for 11 days; assay type: functional, organism-based; method in brief: as §2
Mus musculus [27] = test: Antiestrogenic activity in immature Cox mouse assessed as reduction of uterine wet weight at 10 ug, sc qd for 3 days in presence of 0.3 ug of estrone; assay type: functional; method in brief: as §1
Rattus norvegicus [28] = test: Postcoital antifertility activity in rat assessed as viable/resorbing fetuses at 1 ug, sc qd for 11 days; assay type: functional, organism-based; method in brief: as §2

COc1ccc(C2=C(C(=O)c3ccc(OCCN4CCCC4)cc3)c3ccccc3CC2)cc1.CS(=O)(=O)O [TRIOXIFENE MESYLATE]
inhibition (INH) (Mus musculus [1]): 53.5% | inhibition (INH) (Mus musculus [2]): 25.9% | Activity (Rattus norvegicus [3]): inactive | Activity (Rattus norvegicus [4]): Active | Activity (Rattus norvegicus [5]): 222.3 mg | Activity (Mus musculus [6]): 24.2 mg | inhibition (INH) (Mus musculus [7]): 49.2% | inhibition (INH) (Mus musculus [8]): 52.3% | Activity (Rattus norvegicus [9]): 200.9 mg | Activity (Rattus norvegicus [10]): 66.8 mg | Activity (Rattus norvegicus [11]): 54.9 mg | inhibition (INH) (Mus musculus [12]): 44.1% | inhibition (INH) (Mus musculus [13]): 0% | Activity (Rattus norvegicus [14]): 58.7 mg | Activity (Mus musculus [15]): 21.2 mg | Activity (Mus musculus [16]): 8.6 mg | Activity (Mus musculus [17]): 34 mg | inhibition (INH) (Mus musculus [18]): 12.7% | Activity (Rattus norvegicus [19]): 231.7 mg | inhibition (INH) (Mus musculus [20]): 31.1% | Activity (Mus musculus [21]): 28.8 mg | Activity (Rattus norvegicus [22]): inactive | Activity (Mus musculus [23]): 19.1 mg | Activity (Rattus norvegicus [24]): Active | Activity (Rattus norvegicus [25]): 35 mg | Activity (Rattus norvegicus [26]): Active | inhibition (INH) (Mus musculus [27]): 22.8% | Activity (Rattus norvegicus [28]): Active

COc1ccc(C(=O)C2=C(c3ccc(OC)cc3)CCc3ccccc32)cc1
Activity (Rattus norvegicus [24]): inactive | Activity (Rattus norvegicus [28]; in the assay text read “at 1 mg” for “at 1 ug”): inactive

COc1ccc(C(=O)C2C(c3ccc(OC)cc3)=CCc3ccccc32)cc1 (configuration not stated)
Activity (Rattus norvegicus [24]): inactive | Activity (Rattus norvegicus [28]): inactive
